The source made the active and inactive calls. The calls are words filed in the database; no cut-off is given here.
Assays:
[1] = Plasma protein binding in human; assay type: ADME, cell-free; settings: read-out: PPB
[2] = Terminal half life in Wistar han rat at 2 mg/kg, po and 1 mg/kg, iv; assay type: ADME, organism-based; settings: in vivo, read-out: beta t1/2 (converted)
Outline: (§1)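 Wistar Han rats. IV dose 1 mg/kg in DMSO/PEG200/water (10:60:30), n=2. Oral dose 2 mg/kg in imwitor/tween (1:1) by gavage, n=3. Values are averages. Derived: F%, plasma clearance, Vdss, terminal half-life and oral AUC normalized to dose.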

[3] = Metabolic stability in rat liver microsomes assessed as compound remaining at 1 uM after 0.5 hrs; assay type: ADME; settings: read-out: Stability
[4] = Plasma clearance in Wistar han rat at 2 mg/kg, po and 1 mg/kg, iv; assay type: ADME, organism-based; outline: as §1
Rattus norvegicus [5] = assay: Dose normalized AUC in Wistar han rat at 2 mg/kg, po; assay type: ADME, organism-based; settings: in vivo; outline: as §1
[6] = Metabolic stability in human liver microsomes assessed as compound remaining at 1 uM after 0.5 hrs; assay type: ADME; settings: read-out: Stability
[7] = molecular target: T1, Mineralocorticoid receptor (Homo sapiens) (UniProt P08235); assay: Agonist activity at human mineralocorticoid receptor by cell-based assay
T1 sequence (whole entry): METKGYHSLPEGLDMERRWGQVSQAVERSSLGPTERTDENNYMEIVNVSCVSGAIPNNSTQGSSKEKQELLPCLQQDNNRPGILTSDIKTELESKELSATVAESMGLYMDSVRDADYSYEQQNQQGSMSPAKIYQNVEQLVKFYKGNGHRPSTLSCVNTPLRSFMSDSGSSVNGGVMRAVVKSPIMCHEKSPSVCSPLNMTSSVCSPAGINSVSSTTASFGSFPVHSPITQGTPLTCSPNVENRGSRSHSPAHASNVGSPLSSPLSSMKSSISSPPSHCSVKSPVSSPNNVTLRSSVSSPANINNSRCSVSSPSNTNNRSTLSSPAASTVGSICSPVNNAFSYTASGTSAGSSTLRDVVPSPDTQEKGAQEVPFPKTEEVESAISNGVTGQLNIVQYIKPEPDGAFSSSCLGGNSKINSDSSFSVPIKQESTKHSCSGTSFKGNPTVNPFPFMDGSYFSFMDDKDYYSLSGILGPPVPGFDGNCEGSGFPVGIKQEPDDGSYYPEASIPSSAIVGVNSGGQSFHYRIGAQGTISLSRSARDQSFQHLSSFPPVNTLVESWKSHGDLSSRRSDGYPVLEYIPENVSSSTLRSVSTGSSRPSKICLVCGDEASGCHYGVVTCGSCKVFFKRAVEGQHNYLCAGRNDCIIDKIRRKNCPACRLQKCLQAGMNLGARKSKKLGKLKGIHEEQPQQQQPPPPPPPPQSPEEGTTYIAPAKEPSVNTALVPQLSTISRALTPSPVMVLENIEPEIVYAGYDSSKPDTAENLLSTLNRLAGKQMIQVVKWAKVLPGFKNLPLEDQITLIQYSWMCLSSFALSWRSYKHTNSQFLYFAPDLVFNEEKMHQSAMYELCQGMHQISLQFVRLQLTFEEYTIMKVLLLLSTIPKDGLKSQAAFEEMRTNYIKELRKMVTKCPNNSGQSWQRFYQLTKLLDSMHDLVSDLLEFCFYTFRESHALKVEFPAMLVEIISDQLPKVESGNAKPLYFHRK

[8] = Volume of distribution at steady state in Wistar han rat at 2 mg/kg, po and 1 mg/kg, iv; assay type: ADME, organism-based; settings: in vivo, read-out: Vdss; outline: as §1
[9] = Oral bioavailability in Wistar han rat at 2 mg/kg; assay type: ADME, organism-based; settings: in vivo; outline: as §1
[10] = Fraction unbound in 10% rat plasma; assay type: ADME, cell-free; settings: 10% plasma
Outline: (§2)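 Free fraction measured in the presence of 10% plasma (human or rat), taken as correlating with the free fraction in whole plasma.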

[11] = Plasma protein binding in rat; assay type: ADME, cell-free; settings: read-out: PPB
[12] = molecular target: T2, Mineralocorticoid receptor (Homo sapiens, UniProt P08235); assay: Antagonist activity at human mineralocorticoid receptor overexpressed in CHOK1 cells assessed as inhibition of aldosterone-induced protein interaction with coactivator peptide after 6 hrs by luminescence assay; assay type: cell-based, CHO-K1
T2 sequence (P08235 whole entry): T1 sequence (whole entry)

[13] = molecular target: T3, Progesterone receptor (Homo sapiens) (UniProt P06401); assay: Agonist activity at human progesterone receptor beta by cell-based assay
T3 sequence (whole entry): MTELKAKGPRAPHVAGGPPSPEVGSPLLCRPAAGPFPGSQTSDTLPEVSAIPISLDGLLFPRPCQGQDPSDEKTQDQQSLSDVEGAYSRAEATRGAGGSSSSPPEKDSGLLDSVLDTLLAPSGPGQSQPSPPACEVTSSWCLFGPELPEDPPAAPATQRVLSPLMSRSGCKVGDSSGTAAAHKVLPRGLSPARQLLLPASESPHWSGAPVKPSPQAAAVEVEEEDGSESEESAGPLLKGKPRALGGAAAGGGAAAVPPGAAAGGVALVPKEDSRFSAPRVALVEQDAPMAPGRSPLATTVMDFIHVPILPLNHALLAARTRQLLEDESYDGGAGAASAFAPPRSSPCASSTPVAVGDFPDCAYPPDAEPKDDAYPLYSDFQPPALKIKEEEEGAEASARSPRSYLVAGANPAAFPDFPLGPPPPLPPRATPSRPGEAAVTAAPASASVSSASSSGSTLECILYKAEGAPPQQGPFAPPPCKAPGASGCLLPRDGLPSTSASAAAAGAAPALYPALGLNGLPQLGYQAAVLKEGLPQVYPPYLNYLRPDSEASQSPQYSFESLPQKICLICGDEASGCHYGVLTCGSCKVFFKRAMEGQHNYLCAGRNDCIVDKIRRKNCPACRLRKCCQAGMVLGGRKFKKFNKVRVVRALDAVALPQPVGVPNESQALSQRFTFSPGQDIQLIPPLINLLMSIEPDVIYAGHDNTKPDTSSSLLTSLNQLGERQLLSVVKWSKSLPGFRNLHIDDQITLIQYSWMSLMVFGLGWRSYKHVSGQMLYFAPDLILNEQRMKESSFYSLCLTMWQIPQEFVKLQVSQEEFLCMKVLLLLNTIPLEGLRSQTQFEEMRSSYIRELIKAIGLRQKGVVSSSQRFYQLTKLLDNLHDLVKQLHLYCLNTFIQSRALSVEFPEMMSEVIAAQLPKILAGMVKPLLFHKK

[14] = molecular target: T4, Estrogen receptor (Homo sapiens) (UniProt P03372); assay: Agonist activity at human estrogen receptor alpha by cell-based assay
T4 sequence (whole entry): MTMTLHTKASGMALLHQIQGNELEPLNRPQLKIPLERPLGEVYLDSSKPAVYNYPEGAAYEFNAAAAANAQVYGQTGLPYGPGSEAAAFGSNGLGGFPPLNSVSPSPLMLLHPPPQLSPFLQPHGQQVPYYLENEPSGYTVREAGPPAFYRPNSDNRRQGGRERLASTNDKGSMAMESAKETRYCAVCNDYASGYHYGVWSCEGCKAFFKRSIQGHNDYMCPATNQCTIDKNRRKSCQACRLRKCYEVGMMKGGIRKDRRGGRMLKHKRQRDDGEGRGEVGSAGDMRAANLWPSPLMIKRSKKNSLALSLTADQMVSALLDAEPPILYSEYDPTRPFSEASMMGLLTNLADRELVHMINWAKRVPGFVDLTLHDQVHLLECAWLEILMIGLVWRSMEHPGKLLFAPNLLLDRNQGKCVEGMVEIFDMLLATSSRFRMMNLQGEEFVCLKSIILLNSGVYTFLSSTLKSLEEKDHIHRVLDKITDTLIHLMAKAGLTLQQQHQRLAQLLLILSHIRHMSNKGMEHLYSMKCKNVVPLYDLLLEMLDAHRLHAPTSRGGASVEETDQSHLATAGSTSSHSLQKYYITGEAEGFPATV

[15] = Fraction unbound in 10% human plasma; assay type: ADME, cell-free; settings: 10% plasma; outline: as §2
Rattus norvegicus [16] = assay: Natriuretic activity in WKY rat at 30 to 100 mg/kg, po measured over 6 hrs; assay type: functional, organism-based

SMILES: C[C@H](c1ccc(F)cc1)N1C(=O)O[C@](Cc2ccccc2)(c2nc3c(C(F)(F)F)cccc3[nH]2)C1=O
- fraction unbound [1]: < 0.01
- half-life [2]: 144 min
- remaining at 0.5 h, 1 µM [3]: 51%
- clearance [4]: 23 mL/min/kg
- AUC/dose (Rattus norvegicus [5]): 0.067 µM·kg·h/mg
- remaining at 0.5 h, 1 µM [6]: 77%
- Activity [7]: inactive
- Vd [8]: 3.4 L/kg
- bioavailability [9]: 44%
- fraction unbound [10]: 0.005
- fraction unbound [11]: < 0.01
- IC50 [12]: 150 nM
- Activity [13]: inactive
- Activity [14]: inactive
- fraction unbound [15]: 0.002

SMILES: CC(=O)S[C@@H]1CC2=CC(=O)CC[C@]2(C)[C@H]2CC[C@@]3(C)[C@@H](CC[C@@]34CCC(=O)O4)[C@H]12
- Activity [7]: inactive
- Activity [13]: inactive
- Activity (Rattus norvegicus [16]): Active
- Activity [14]: inactive

SMILES: CC(=O)Nc1cccc2[nH]c([C@@]3(Cc4ccccc4)OC(=O)N([C@H](C)c4ccc(F)cc4)C3=O)nc12
- remaining at 0.5 h, 1 µM [3]: 41%
- remaining at 0.5 h, 1 µM [6]: 89%
- Activity [7]: inactive
- IC50 [12]: 1100 nM
- Activity [13]: inactive
- Activity [14]: inactive

SMILES: C[C@H](c1ccc(F)cc1)N1C(=O)O[C@](Cc2ccccc2)(c2nc3cc(-c4cnn(C)c4)ccc3[nH]2)C1=O
- remaining at 0.5 h, 1 µM [3]: 26%
- remaining at 0.5 h, 1 µM [6]: 72%
- Activity [7]: inactive
- IC50 [12]: 33 nM
- Activity [13]: inactive
- Activity [14]: inactive
